{
  "source": "ChEMBL document CHEMBL1125907",
  "about": "“Folate analogues. 34. Synthesis and antitumor activity of non-polyglutamylatable inhibitors of dihydrofolate reductase” (J Med Chem, 1991)",
  "key": {"Dihydrofolate reductase": {"biological_target": "T1, Dihydrofolate reductase (Homo sapiens, UniProt P00374)", "T1 sequence (P00374 whole entry)": "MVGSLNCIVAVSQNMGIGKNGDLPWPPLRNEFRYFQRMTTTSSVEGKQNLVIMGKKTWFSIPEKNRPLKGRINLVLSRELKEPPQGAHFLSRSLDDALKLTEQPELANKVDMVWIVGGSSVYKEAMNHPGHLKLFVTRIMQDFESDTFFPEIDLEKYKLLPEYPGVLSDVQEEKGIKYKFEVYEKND", "assay": "Compound was tested for its inhibitory activity on Recombinant Human Dihydrofolate Reductase."}, "CCRF-CEM [1]": {"tested_on": "CCRF-CEM", "assay": "(§1) Relative activity when compared to the activity of aminopterin in CCRF-CEM Human leukemia cell at a concentration of 50 uM", "type": "functional", "method_in_brief": "(§2)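 Used purified folylpolyglutamate synthetase (FPGS) isolated from CCRF-CEM human leukemia cells. Each compound was tested as an alternative substrate. Activity was read as [3H]glutamate incorporation and expressed relative to aminopterin as reference substrate at 50 μM. Test compounds were examined at concentrations up to 200 μM.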"}, "H35R0.3 [2]": {"tested_on": "H35R0.3", "assay": "Compound was tested for its inhibitory activity in tumor cell growth in H35 hepatoma cells", "type": "functional, cell-based", "settings": "Rattus norvegicus"}, "CCRF-CEM [3]": {"tested_on": "CCRF-CEM", "assay": "Relative activity when compared to the activity of aminopterin in CCRF-CEM Human leukemia cell at a concentration of 200 uM", "type": "functional", "method_in_brief": "as §2"}, "[4]": {"biological_target": "T2, Folylpolyglutamate synthase, mitochondrial (Homo sapiens, UniProt Q05932)", "T2 sequence (Q05932 whole entry)": "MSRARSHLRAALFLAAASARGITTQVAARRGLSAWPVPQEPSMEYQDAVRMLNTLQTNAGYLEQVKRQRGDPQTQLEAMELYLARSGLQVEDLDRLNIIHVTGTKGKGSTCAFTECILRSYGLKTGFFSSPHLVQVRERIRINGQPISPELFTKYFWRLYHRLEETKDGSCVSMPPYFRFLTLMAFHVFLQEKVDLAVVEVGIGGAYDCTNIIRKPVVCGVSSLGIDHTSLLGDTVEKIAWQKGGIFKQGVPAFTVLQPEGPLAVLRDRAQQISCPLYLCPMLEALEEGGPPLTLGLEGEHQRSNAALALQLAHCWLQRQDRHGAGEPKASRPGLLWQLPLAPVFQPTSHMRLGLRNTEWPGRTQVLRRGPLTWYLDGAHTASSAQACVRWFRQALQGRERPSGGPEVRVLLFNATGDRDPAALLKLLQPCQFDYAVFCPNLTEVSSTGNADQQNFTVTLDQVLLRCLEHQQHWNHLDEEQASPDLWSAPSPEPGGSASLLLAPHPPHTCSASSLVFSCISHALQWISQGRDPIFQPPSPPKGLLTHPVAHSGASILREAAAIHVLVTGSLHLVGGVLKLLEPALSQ", "assay": "Compound was evaluated for the inhibition of Folyl-polyglutamate synthase in CCRF-CEM Human leukemia cell.", "method_in_brief": "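Purified folylpolyglutamate synthetase from CCRF-CEM human leukemia cells, with 50 µM aminopterin as substrate. Increasing amounts of test compound were added to the assay mixture. Activity was read as [3H]glutamate incorporation, and inhibition was expressed as IC50.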"}, "H35R0.3 [5]": {"tested_on": "H35R0.3", "assay": "Compound was tested for its inhibitory activity in tumor cell growth in H35R cells", "type": "functional, cell-based", "settings": "Rattus norvegicus"}, "Manca": {"tested_on": "Manca", "assay": "Compound was tested for its inhibitory activity manca tumor cell growth", "type": "functional, cell-based", "settings": "Homo sapiens"}, "CCRF-CEM [6]": {"tested_on": "CCRF-CEM", "assay": "Compound was tested for its inhibitory activity in tumor cell growth in CCRF-CEM in human.", "type": "functional, cell-based"}, "H35R0.3 [7]": {"tested_on": "H35R0.3", "assay": "Compound was tested for growth inhibition of H35 Hepatoma cells.", "type": "functional, cell-based", "settings": "Rattus norvegicus", "method_in_brief": "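H35 hepatoma cells grown 24 h, then exposed to compound for a 6-h pulse (24–30 h); growth read as cell counts after 72 h in culture medium.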"}, "H35R0.3 [8]": {"tested_on": "H35R0.3", "assay": "Compound was tested for inhibition of folinic acid transport in H35 Hepatoma cells.", "type": "functional, cell-based", "settings": "Rattus norvegicus"}, "H35R0.3 [9]": {"tested_on": "H35R0.3", "assay": "Compound was tested for inhibition of folinic acid transport in H35 Hepatoma cells; No Inhibition at 50 uM", "type": "functional, cell-based, Rattus norvegicus"}, "CCRF-CEM [10]": {"tested_on": "CCRF-CEM", "assay": "as §1", "type": "functional", "method_in_brief": "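Purified folylpolyglutamate synthetase from CCRF-CEM human leukemia cells; substrate activity measured as [3H]glutamate incorporation with compound up to 200 μM, expressed relative to aminopterin at 50 μM.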", "remark": "listed apart in the source"}},
  "note": "pIC50: −log10 of the molar value.",
  "data": [
    {"compound": "Nc1nc(N)c2nc(CCc3ccc(C(=O)N[C@@H](CCC(=O)O)C(=O)O)cc3)cnc2n1", "values": [
      {"measurement": "pIC50", "setting": "Dihydrofolate reductase", "value": 8.39},
      {"measurement": "Relative activity", "setting": "CCRF-CEM [1]", "value": 60}
    ]},
    {"compound": "C=C(CC(NC(=O)c1ccc(CCc2cnc3nc(N)nc(N)c3n2)cc1)C(=O)O)C(=O)O", "note": "(stereo not drawn)", "values": [
      {"measurement": "pIC50", "setting": "H35R0.3 [2]", "value": 7.41},
      {"measurement": "Relative activity", "setting": "CCRF-CEM [3]", "value": "<2"},
      {"measurement": "pIC50", "setting": "[4]", "value": "< 3.70"},
      {"measurement": "pIC50", "setting": "H35R0.3 [5]", "value": 4.74},
      {"measurement": "pIC50", "setting": "Manca", "value": 8.00},
      {"measurement": "pIC50", "setting": "Dihydrofolate reductase", "value": 8.06},
      {"measurement": "pIC50", "setting": "CCRF-CEM [6]", "value": 7.89},
      {"measurement": "pIC50", "setting": "H35R0.3 [7]", "value": "< 4.70"},
      {"measurement": "pIC50", "setting": "H35R0.3 [8]", "value": 5.26}
    ]},
    {"compound": "CN(Cc1cnc2nc(N)nc(N)c2n1)c1ccc(C(=O)NC(C(=O)O)C(O)CC(=O)O)cc1", "note": "(stereo not drawn)", "values": [
      {"measurement": "pIC50", "setting": "H35R0.3 [2]", "value": 7.07},
      {"measurement": "pIC50", "setting": "[4]", "value": "< 3.70"},
      {"measurement": "pIC50", "setting": "H35R0.3 [5]", "value": 5.25},
      {"measurement": "pIC50", "setting": "Manca", "value": 7.32},
      {"measurement": "pIC50", "setting": "Dihydrofolate reductase", "value": 8.28},
      {"measurement": "Relative activity", "setting": "CCRF-CEM [1]", "value": "<3"},
      {"measurement": "IC50", "setting": "H35R0.3 [9]", "value": "No inhibition"}
    ]},
    {"compound": "C=C(CC(NC(=O)c1ccc(C(CC)Cc2cnc3nc(N)nc(N)c3n2)cc1)C(=O)O)C(=O)O", "note": "(stereo not drawn)", "values": [
      {"measurement": "pIC50", "setting": "H35R0.3 [2]", "value": 8.20},
      {"measurement": "Relative activity", "setting": "CCRF-CEM [3]", "value": "<1"},
      {"measurement": "pIC50", "setting": "[4]", "value": 3.93},
      {"measurement": "pIC50", "setting": "H35R0.3 [5]", "value": 4.85},
      {"measurement": "pIC50", "setting": "Manca", "value": 8.42},
      {"measurement": "pIC50", "setting": "Dihydrofolate reductase", "value": 8.24},
      {"measurement": "pIC50", "setting": "CCRF-CEM [6]", "value": 8.13},
      {"measurement": "pIC50", "setting": "H35R0.3 [7]", "value": 4.85},
      {"measurement": "pIC50", "setting": "H35R0.3 [8]", "value": 5.82}
    ]},
    {"compound": "C=C(CC(NC(=O)c1ccc(N(C)Cc2cnc3nc(N)nc(N)c3n2)cc1)C(=O)O)C(=O)O", "note": "(stereo not drawn)", "values": [
      {"measurement": "pIC50", "setting": "H35R0.3 [2]", "value": 7.80},
      {"measurement": "Relative activity", "setting": "CCRF-CEM [3]", "value": "<1"},
      {"measurement": "pIC50", "setting": "[4]", "value": "< 3.70"},
      {"measurement": "pIC50", "setting": "H35R0.3 [5]", "value": 4.68},
      {"measurement": "pIC50", "setting": "Manca", "value": 7.59},
      {"measurement": "pIC50", "setting": "Dihydrofolate reductase", "value": 8.19},
      {"measurement": "pIC50", "setting": "CCRF-CEM [6]", "value": 7.52},
      {"measurement": "pIC50", "setting": "H35R0.3 [7]", "value": 5.41},
      {"measurement": "pIC50", "setting": "H35R0.3 [8]", "value": 5.15}
    ]},
    {"compound": "Nc1nc(N)c2nc(CCc3ccc(C(=O)NC(C(=O)O)C(O)CC(=O)O)cc3)cnc2n1", "note": "(stereo not drawn)", "values": [
      {"measurement": "pIC50", "setting": "[4]", "value": "< 4.30"},
      {"measurement": "pIC50", "setting": "Manca", "value": 7.54},
      {"measurement": "pIC50", "setting": "Dihydrofolate reductase", "value": 8.23},
      {"measurement": "Relative activity", "setting": "CCRF-CEM [1]", "value": "<3"}
    ]},
    {"compound": "Nc1nc(N)c2nc(CNc3ccc(C(=O)N[C@@H](CCC(=O)O)C(=O)O)cc3)cnc2n1", "note": "[AMINOPTERIN]", "values": [
      {"measurement": "Relative activity", "setting": "CCRF-CEM [10]", "value": 100}
    ]},
    {"compound": "CN(Cc1cnc2nc(N)nc(N)c2n1)c1ccc(C(=O)N[C@@H](CCC(=O)O)C(=O)O)cc1", "note": "[METHOTREXATE]", "values": [
      {"measurement": "pIC50", "setting": "H35R0.3 [7]", "value": 7.07},
      {"measurement": "pIC50", "setting": "H35R0.3 [8]", "value": 4.74}
    ]}
  ]
}
